Key:
[1] = biological target: T1, Multidrug resistance-associated protein 1 (Homo sapiens, UniProt P33527); experiment: Inhibition of MRP1-mediated E2-17betaG transport in human MRP1 expressing HEK293 cells at 12 uM during 5 mins; type: ADME, cell-based; conditions: hek293, 5 min, 12 µM
Summary of the method: (§1)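 Inside-out membrane vesicles from MRP1-baculovirus-transduced HEK293 cells. 7.5 μg vesicles in TS buffer, 4 mM ATP, 10 mM MgCl2, 0.16 μM [3H]E2-17βG, 5 min at 37°C. Stopped on ice, then rapid filtration and scintillation counting. ATP minus AMP uptake taken as net. Nominal 10 or 100 μM antagonist, actual levels by LC-MS/MS. Expressed as % of untreated. Three independent experiments.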

[2] = system: Rattus norvegicus; experiment: Attenuation of CP55940-induced hypotension in iv dosed rat; type: functional
Summary of the method: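 Male normotensive anaesthetized Wistar rats; antagonist given i.v. at several doses (n=2 per dose) 10 min before CP55,940 0.1 mg/kg i.v. Hypotension develops within 1 min; lowest blood pressure taken as the hypotensive effect. ED50 is the dose inhibiting the CP55,940 hypotensive effect by 50%, calculated from the linear part of the percentage dose-response curve.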

[3] = biological target: T2, ATP-binding cassette sub-family C member 4 (Homo sapiens, UniProt O15439); experiment: Inhibition of MRP4-mediated E2-17betaG transport in human MRP4 expressing HEK293 cells at 12 uM during 5 mins; type: ADME, cell-based; conditions: hek293, 5 min, 12 µM
T2 sequence (O15439 whole entry): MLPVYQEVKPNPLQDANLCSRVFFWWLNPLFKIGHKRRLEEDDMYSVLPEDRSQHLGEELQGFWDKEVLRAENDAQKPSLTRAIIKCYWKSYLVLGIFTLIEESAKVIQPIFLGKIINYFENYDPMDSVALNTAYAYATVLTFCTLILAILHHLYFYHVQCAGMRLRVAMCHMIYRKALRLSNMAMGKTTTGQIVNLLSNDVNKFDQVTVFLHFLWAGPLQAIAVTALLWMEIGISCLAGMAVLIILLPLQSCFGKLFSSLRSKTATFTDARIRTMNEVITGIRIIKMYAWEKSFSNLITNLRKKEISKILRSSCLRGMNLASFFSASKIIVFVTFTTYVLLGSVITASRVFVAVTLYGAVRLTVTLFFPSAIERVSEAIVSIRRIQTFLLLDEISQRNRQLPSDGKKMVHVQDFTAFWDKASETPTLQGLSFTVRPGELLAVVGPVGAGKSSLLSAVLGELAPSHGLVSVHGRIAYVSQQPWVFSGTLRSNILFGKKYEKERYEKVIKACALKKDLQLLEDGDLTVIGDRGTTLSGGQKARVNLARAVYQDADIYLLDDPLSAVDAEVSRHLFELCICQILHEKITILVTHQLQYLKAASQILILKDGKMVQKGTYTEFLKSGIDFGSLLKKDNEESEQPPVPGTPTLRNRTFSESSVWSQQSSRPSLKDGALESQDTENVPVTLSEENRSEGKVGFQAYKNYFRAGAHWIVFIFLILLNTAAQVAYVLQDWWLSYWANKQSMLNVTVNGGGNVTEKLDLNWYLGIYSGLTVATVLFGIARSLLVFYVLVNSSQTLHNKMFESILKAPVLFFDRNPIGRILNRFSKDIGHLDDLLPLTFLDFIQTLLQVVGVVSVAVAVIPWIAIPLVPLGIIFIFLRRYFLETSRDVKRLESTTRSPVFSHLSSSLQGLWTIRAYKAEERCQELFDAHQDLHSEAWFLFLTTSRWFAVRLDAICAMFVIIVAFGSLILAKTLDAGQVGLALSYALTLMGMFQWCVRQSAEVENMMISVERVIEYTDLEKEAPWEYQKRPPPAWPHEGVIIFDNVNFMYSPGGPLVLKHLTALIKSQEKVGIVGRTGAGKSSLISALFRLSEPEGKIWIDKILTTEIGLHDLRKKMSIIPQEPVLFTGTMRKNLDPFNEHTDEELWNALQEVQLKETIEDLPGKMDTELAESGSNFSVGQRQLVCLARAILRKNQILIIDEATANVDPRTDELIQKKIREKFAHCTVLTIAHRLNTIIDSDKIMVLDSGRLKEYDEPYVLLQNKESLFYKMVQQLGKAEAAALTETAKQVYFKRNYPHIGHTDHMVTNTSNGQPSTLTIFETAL
Summary of the method: (§2)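 MRP4-expressing HEK293 inside-out vesicles (baculovirus transduction). 7.5 μg protein with 4 mM ATP, 10 mM MgCl2 in TS buffer and 0.12 μM [3H]E2-17βG, 5 min at 37°C. Filter-bound radioactivity counted; AMP control subtracted for ATP-dependent uptake. Nominal 10/100 μM antagonist, actual concentrations by LC-MS/MS. Percent of untreated, three independent experiments.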

[4] = biological target: T3, ATP-binding cassette sub-family C member 2 (Homo sapiens, UniProt Q92887); experiment: Induction of MRP2-mediated E2-17betaG transport in human MRP2 expressing HEK293 cells at 12 uM during 5 mins; type: ADME, cell-based; conditions: hek293, 5 min
T3 sequence (Q92887 whole entry): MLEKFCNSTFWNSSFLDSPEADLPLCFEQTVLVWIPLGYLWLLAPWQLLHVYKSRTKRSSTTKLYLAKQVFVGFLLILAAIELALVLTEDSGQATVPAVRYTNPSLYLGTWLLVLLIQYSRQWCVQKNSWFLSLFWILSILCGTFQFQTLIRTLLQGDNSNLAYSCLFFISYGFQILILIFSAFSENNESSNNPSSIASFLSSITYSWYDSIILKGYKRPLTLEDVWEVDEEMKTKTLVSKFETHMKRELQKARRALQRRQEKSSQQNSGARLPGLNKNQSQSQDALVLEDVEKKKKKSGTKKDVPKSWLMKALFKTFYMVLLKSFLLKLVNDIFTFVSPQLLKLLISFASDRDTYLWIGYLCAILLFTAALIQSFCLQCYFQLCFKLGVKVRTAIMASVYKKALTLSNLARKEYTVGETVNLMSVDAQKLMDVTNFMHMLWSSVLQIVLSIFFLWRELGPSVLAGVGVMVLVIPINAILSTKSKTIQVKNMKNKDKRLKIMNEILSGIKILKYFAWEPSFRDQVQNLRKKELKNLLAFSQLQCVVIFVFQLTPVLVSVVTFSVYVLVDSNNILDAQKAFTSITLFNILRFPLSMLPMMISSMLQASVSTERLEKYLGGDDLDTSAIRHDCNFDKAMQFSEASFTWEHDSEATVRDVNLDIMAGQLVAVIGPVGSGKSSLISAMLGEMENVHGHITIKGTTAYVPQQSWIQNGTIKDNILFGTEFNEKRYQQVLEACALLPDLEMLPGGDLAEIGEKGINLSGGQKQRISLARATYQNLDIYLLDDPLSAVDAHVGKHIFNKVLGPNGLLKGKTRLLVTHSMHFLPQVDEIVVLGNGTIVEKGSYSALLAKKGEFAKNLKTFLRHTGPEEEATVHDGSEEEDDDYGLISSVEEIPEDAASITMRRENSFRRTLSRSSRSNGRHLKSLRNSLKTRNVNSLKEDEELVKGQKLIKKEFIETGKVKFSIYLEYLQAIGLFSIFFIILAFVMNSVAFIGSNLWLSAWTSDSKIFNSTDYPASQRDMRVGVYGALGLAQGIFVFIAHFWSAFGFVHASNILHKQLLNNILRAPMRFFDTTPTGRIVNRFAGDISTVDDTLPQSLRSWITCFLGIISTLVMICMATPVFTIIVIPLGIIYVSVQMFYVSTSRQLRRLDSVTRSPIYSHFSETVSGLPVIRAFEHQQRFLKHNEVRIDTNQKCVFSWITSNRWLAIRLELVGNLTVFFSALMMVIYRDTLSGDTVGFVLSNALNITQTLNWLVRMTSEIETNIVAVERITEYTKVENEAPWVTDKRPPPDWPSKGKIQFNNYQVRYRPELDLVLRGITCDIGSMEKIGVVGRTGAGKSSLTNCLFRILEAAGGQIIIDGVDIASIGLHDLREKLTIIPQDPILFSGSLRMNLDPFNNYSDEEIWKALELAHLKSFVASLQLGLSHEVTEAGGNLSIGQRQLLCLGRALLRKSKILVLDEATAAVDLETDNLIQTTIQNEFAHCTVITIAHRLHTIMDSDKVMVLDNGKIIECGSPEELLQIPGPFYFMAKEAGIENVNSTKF
Summary of the method: (§3)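 Inside-out membrane vesicles from HEK293 cells transduced with MRP2 baculovirus (sodium butyrate 5 mM added at 24 h, harvested day 3). 7.5 μg vesicles in TS buffer (pH 7.4) with 4 mM ATP, 10 mM MgCl2, 20 μM [3H]E2-17βG, 5 min at 37°C. Rapid filtration and scintillation counting; AMP values subtracted. Nominal 10 and 100 μM antagonist, actual levels measured by LC-MS/MS. Untreated set at 100%. Three independent experiments.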

[5] = Retention time of the compound by LC-MS/MS method; type: physicochemical
Summary of the method: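 Reaction mix without radiolabel, AMP condition, with 7.5 μg eYFP vesicles. Supernatant after 16,000–20,000g spin diluted in 50% acetonitrile/0.1% TFA. Gradient of 0.1% TFA water/acetonitrile, 50→90% B over 5 min. Electrospray triple quadrupole. Duplicates, at least three experiments.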

[6] = biological target: T3, ATP-binding cassette sub-family C member 2; experiment: Induction of MRP2-mediated E2-17betaG transport in human MRP2 expressing HEK293 cells at 1 to 3 uM during 5 mins; type: ADME, cell-based; conditions: hek293, 5 min; summary of the method: as §3
[7] = biological target: T2, ATP-binding cassette sub-family C member 4; experiment: Inhibition of MRP4-mediated E2-17betaG transport in human MRP4 expressing HEK293 cells at 1 to 3 uM during 5 mins; type: ADME, cell-based; conditions: hek293, 5 min; summary of the method: as §2
[8] = biological target: T1, Multidrug resistance-associated protein 1; experiment: Inhibition of MRP1-mediated E2-17betaG transport in human MRP1 expressing HEK293 cells at 1 to 3 uM during 5 mins; type: ADME, cell-based; conditions: hek293, 5 min; summary of the method: as §1
[9] = biological target: T3, ATP-binding cassette sub-family C member 2; experiment: Induction of MRP2-mediated E2-17betaG transport in human MRP2 expressing HEK293 cells at 33 uM during 5 mins; type: ADME, cell-based; conditions: hek293, 5 min
Summary of the method: (§4)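 Inside-out membrane vesicles from HEK293 cells transduced with MRP baculovirus (5 mM butyrate at 24 h, harvested day 3). Reaction: 7.5 µg vesicles in TS buffer pH 7.4 with 4 mM ATP, 10 mM MgCl2 and [3H]E2-17βG, 37°C for 5 min. E2-17βG was 0.16 µM (MRP1), 20 µM (MRP2) or 0.12 µM (MRP4). Uptake was read by rapid filtration and scintillation counting. ATP-dependent uptake was taken as ATP minus AMP values, with drug-free uptake set at 100%. Nominal 10 or 100 µM antagonist; actual concentration measured by LC-MS/MS. Three independent experiments.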

[10] = biological target: T2, ATP-binding cassette sub-family C member 4; experiment: Inhibition of MRP4-mediated E2-17betaG transport in human MRP4 expressing HEK293 cells at 33 uM during 5 mins; type: ADME, cell-based; conditions: hek293, 5 min; summary of the method: as §4
[11] = biological target: T1, Multidrug resistance-associated protein 1; experiment: Inhibition of MRP1-mediated E2-17betaG transport in human MRP1 expressing HEK293 cells at 33 uM during 5 min; type: ADME, cell-based; conditions: hek293, 5 min; summary of the method: as §4
[12] = biological target: T2, ATP-binding cassette sub-family C member 4; experiment: Inhibition of MRP4-mediated E2-17betaG transport in human MRP4 expressing HEK293 cells in presence of 0.1 to 1 uM E2-17betaG
[13] = biological target: ATP-binding cassette sub-family C member 3 (Homo sapiens, UniProt O15438); experiment: Inhibition of MRP3-mediated E2-17betaG transport in human MRP3 expressing HEK293 cells in presence of 15 uM E2-17betaG; type: ADME, cell-based
ATP-binding cassette sub-family C member 3, sequence (O15438 whole entry): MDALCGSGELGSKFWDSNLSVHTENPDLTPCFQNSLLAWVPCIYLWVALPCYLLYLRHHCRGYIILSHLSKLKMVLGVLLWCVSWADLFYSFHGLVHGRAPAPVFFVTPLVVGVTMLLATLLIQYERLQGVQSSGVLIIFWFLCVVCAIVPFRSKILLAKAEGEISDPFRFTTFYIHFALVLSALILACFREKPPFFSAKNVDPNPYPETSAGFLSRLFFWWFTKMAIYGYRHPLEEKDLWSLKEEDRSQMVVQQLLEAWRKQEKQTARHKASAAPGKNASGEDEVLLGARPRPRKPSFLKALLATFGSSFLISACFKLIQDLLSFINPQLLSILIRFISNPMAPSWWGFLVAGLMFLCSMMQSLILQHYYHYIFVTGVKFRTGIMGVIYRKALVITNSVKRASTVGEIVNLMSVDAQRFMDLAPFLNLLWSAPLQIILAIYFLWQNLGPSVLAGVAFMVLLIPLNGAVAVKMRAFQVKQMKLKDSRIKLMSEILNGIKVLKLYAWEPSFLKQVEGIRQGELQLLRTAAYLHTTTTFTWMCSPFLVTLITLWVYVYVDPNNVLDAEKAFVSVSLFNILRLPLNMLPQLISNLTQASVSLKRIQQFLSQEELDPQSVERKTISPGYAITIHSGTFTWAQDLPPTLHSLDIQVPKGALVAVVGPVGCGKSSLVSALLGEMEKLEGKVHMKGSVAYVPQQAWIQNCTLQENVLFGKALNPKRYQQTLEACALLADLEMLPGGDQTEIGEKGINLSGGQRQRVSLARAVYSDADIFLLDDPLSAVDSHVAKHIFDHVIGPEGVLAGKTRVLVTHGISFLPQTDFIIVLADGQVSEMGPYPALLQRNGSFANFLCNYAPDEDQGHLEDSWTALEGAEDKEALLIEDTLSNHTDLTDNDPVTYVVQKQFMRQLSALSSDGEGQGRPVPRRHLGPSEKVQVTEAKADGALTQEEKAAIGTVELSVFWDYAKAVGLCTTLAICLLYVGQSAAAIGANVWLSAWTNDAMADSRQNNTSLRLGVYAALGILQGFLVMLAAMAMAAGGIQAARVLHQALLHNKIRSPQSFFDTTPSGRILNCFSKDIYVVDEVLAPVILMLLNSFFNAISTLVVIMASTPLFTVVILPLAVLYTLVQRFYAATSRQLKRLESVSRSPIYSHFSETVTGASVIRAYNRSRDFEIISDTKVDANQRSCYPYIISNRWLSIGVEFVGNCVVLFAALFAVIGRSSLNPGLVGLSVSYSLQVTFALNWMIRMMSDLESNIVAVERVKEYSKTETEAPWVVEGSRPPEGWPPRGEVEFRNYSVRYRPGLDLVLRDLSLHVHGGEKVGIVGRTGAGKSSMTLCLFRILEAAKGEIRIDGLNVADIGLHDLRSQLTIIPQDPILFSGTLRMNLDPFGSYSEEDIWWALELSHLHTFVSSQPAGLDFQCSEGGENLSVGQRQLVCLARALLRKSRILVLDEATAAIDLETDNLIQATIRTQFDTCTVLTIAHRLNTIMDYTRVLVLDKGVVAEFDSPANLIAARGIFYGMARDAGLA
Summary of the method: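 Vesicles from MRP3-transduced HEK293 cells. 7.5 μg in TS buffer with 4 mM ATP and 10 mM MgCl2, substrate [3H]E2-17βG at 15 μM, with antagonists at high concentrations. Incubated at 37°C, filtered and counted. ATP-dependent uptake calculated by AMP subtraction.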

[14] = biological target: T2, ATP-binding cassette sub-family C member 4; experiment: Noncompetitive inhibition of MRP4-mediated E2-17betaG transport in human MRP4 expressing HEK293 cells by Dixon plot; type: ADME, cell-based; conditions: human, hek293
[15] = biological target: T3, ATP-binding cassette sub-family C member 2; experiment: Induction of MRP2-mediated E2-17betaG transport in human MRP2 expressing HEK293 cells at 0.7 to 1.3 uM during 5 mins; type: ADME, cell-based; conditions: hek293, 5 min; summary of the method: as §3

T1 sequence (P33527 whole entry): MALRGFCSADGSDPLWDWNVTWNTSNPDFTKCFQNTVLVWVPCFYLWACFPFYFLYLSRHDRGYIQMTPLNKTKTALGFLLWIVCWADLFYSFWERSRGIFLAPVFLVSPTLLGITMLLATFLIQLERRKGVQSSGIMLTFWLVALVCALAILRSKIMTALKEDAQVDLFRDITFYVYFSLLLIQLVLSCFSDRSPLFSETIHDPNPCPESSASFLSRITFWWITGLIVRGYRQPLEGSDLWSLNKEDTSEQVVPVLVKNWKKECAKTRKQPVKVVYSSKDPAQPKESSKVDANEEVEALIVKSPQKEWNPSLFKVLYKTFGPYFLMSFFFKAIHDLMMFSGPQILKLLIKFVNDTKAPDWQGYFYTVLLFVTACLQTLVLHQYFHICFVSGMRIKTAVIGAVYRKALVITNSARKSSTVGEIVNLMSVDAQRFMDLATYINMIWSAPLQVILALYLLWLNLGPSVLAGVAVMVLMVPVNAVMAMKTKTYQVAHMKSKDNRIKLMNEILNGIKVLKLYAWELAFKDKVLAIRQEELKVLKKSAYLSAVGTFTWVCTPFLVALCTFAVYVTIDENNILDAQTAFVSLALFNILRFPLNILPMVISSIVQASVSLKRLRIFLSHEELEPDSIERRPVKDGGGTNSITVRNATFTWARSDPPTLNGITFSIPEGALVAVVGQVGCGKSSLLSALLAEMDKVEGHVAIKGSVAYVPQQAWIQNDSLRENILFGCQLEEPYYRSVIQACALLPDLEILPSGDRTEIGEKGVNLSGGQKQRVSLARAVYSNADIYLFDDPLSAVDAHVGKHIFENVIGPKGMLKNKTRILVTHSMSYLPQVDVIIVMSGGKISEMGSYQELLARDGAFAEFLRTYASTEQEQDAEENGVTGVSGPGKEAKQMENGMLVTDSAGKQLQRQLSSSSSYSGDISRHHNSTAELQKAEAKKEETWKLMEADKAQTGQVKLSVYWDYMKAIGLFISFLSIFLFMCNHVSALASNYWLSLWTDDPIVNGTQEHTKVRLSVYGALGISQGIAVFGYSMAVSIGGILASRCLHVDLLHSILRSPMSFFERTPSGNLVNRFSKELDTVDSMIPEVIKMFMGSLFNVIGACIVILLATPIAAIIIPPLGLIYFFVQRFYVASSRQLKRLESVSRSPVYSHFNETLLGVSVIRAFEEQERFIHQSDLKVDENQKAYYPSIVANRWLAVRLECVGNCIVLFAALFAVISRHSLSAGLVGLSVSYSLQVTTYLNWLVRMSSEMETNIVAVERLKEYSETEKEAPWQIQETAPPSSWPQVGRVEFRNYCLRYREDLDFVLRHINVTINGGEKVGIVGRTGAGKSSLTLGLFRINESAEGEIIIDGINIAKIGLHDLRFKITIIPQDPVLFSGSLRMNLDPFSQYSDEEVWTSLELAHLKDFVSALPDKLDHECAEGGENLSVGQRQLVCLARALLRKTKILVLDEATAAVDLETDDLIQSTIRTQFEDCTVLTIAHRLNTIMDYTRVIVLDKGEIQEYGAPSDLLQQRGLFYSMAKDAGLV

| SMILES | inhibition (INH) [1] | ED50 [2] | inhibition (INH) [3] | Activity [4] | Retention_time [5] | Activity [6] | inhibition (INH) [7] | inhibition (INH) [8] | Activity [9] | inhibition (INH) [10] | inhibition (INH) [11] | inhibition (INH) [12] | inhibition (INH) [13] | inhibition (INH) [14] | Activity [15] |
| --- | --- | --- | --- | --- | --- | --- | --- | --- | --- | --- | --- | --- | --- | --- | --- |
| CN=C(NS(=O)(=O)N1CCCC1)N1CC(c2ccccc2)C(c2ccc(Cl)cc2)=N1 (stereo not drawn) | Active | 0.7 mg/kg | Active | 543% | 3.5 min |  |  |  |  |  |  |  |  |  |  |
| CN=C(NS(=O)(=O)N1CCS(=O)(=O)CC1)N1CC(c2ccccc2)C(c2ccc(Cl)cc2)=N1 (stereo not drawn) |  |  |  |  | 2.6 min | Not Active | Not Active | Not Active |  |  |  |  |  |  |  |
| C/N=C(\NS(=O)(=O)N(C)C)N1CC(c2ccccc2)C(c2ccc(Cl)cc2)=N1 (stereo not drawn) |  | > 0.3 mg/kg |  |  | 3.2 min |  |  |  | 543% | Active | Active |  |  |  |  |
| CN/C(=N\S(=O)(=O)N1CCCCCC1)N1CC(c2ccccc2)C(c2ccc(Cl)cc2)=N1 (stereo not drawn) |  | 0.1 mg/kg |  |  | 4.8 min | 349% | Not Active | Not Active |  |  |  | Active | Active | Active | 256% |
| CNC(=NS(=O)(=O)N1CCCCCCC1)N1CC(c2ccccc2)C(c2ccc(Cl)cc2)=N1 (stereo not drawn) |  |  |  |  | 5.4 min | 349% | Not Active | Not Active |  |  |  |  |  |  | 256% |

Reference: ChEMBL document CHEMBL3526013, “Cannabinoid type 1 receptor antagonists modulate transport activity of multidrug resistance-associated proteins MRP1, MRP2, MRP3, and MRP4” (Drug Metab Dispos, 2011)
